The record followed here is PubChem BioAssay AID504490 (NMMLSC, 2011).

The whole screen tested about 340,000 compounds, of which about 1,100 (0.32%) were called active. The entries come from a sample that favours actives as a whole. Values without a mark were called inactive.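 Rule for the calls: active = inhibition above a set limit, near 3 SD of compounds lacking own fluorescence (cut at about 54% in these data); inactive = the rest.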

The test system of this test is beta-arrestin 1 C-terminal peptide binding to AP2 beta2-adaptin appendage (human). Briefly: blockers of arrestin peptide association with AP2 adaptin – biochemical, GPCR trafficking, flow cytometry, primary screen (AID 504490).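 Note: plate controls were DMSO wells for no effect and 5 µM unlabelled arrestin peptide for full effect.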 The note with it: FITC-arrestin peptide / GST-AP2 beads, at 10 µM, stronger effect = higher value, AP2 beta2 appendage carries R879A mutation. Summed up:
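System: GST-AP2 R879A glutathione beads | Also added: FITC-arrestin peptide, 50 nM | Times: 12 min plus 1 h, RT | Signal: Bead flow cytometry, FITC channel | Buffer or medium: PBS with 0.05% Tween 20 and 0.1% BSA | Read-out basis: Percent drop in bead-associated FITC signal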
For `COc1ccc2c(CC(=O)N3CCc4cc(OC)c(OC)cc4C3)coc2c1`, the inhibition was -6.31%.

Regarding `COC(=O)C1=C(C)N(C)C(C)=C(C(=O)OC)C1c1cccc(Br)c1`, the inhibition is -3.12%.

Consider `CN=C1S/C(=C\c2c(OC)cc(OC)cc2OC)C(=O)N1C`, for which the inhibition was 7.51%.

For `CC(C)[C@H](NC(=O)N1CCn2c1nc1ccccc12)C(=O)NC1CC1`, the inhibition is 35.9%.

On to `COc1ccc(/C=C2\SC(=S)N(CCC(=O)Nc3ccccn3)C2=O)cc1OC`, for which the inhibition is 73.7% (active).

As for `CN(CCc1cn[nH]c1)C(=O)CC1C(=O)NCCN1Cc1cccc(Oc2ccccc2)c1` (stereo unspecified), the inhibition is 9%.

As for `CCNc1c(NS(=O)(=O)c2ccc(C3CCCCC3)cc2)c(=O)oc2ccccc12`, the inhibition was 27.9%.

`CCCCNc1nc2c(c(=O)n(C)c(=O)n2C)n1Cc1cccc(OC)c1`: the inhibition is 13.6%.

Turning to `Cc1cc(C(=O)OCC(=O)c2c(N)n(C)c(=O)n(C)c2=O)c(C)o1`, the inhibition was 104% (active).

`O=S(=O)(/N=C(/Nc1ccccn1)c1ccccc1)c1ccc(Cl)cc1`: the inhibition is 2.67%.

As for `CCc1ccc(NC(=O)Nc2ccncc2)cc1`, the inhibition was 0.23%.

As to `O=c1[nH]n2c(-c3ccccc3)nc(O)c2c2ccccc12`, the inhibition is -0.17%.

Consider `CCC(=O)Nc1nc2ccccc2n1Cc1ccccc1C`, for which the inhibition is 69.6% (active).

As to `COc1cc2c(cc1OC)C(c1ccccc1Br)NC(=O)C2` (stereo unspecified), the inhibition was -7.73%.

As to `Cc1ccccc1NC(=O)CCNS(=O)(=O)c1ccc2[nH]c(=O)oc2c1`, the inhibition is -8.2%.

Take `O=C(CN1C(=O)NC2(CCCCCC2)C1=O)NCc1ccc(F)cc1`: the inhibition was 13.2%.

Regarding `CC(=O)N1C(=O)/C(=C2\SC(=S)N(NC(=O)c3ccc(O)cc3)C2=O)c2ccccc21`, the inhibition is 7.23%.

In the case of `O=C(OCc1nc2ccccc2[nH]1)C1CCCCC1`, the inhibition is -0.04%.

In the case of `CCC(C)NC(=O)C1CCC(=O)N1Cc1ccc(C)cc1` (stereo unspecified), the inhibition is 3.49%.

As for `CCOc1ccc(-c2nnc(-c3ccco3)o2)cc1`, the inhibition was 55% (active).

As for `Cc1ccc(S(=O)(=O)N2CCN(C(=O)N3CCOCC3)CC2)c(C)c1`, the inhibition was 17.1%.

As for `Cc1cccc(NC(=S)NC(=O)c2ccc(Br)o2)c1`, the inhibition is 61.8% (active).

Take `CCOc1ccc(/C=N/OCC(=O)NCc2cccs2)cc1`: the inhibition is -13.4%.

Regarding `O=C(CSc1nnc(-c2ccncc2)n1C1CCCCC1)Nc1ccccc1`, the inhibition was 0.57%.

For `CCC(C(=O)OC)n1cnc2scc(-c3ccc(C)cc3)c2c1=O` (stereo unspecified), the inhibition is -1.08%.

For the compound `NC(=O)c1ccc(Nc2ccc3c(c2)CCC3)c([N+](=O)[O-])c1`, the inhibition is 38.4%.

In the case of `COc1ccc(Br)cc1CN(C)CC(=O)Nc1cc(Cl)cc(Cl)c1`, the inhibition is 4.23%.

Turning to `O=C(C1CCC1)N1CCN(c2ccccc2)CC1`, the inhibition was 4.58%.

Turning to `O=C(NCCc1ccccn1)c1cc(-c2ccc(Cl)cc2)nc2ccccc12`, the inhibition was 13.5%.

Turning to `Cc1ccc(CC2C(=O)N(c3ccc(F)cc3)C(=O)C2C)cc1` (stereo unspecified), the inhibition was -10.9%.

For the compound `COc1ccc(S(=O)(=O)Nc2cccc3c2O[C@H](CN(C)S(=O)(=O)c2ccc(OC)cc2)[C@@H](C)CN([C@H](C)CO)C3=O)cc1`, the inhibition was -15.4%.

For the compound `Cc1cccc(Oc2c([N+](=O)[O-])c(=O)n(C)c3ccccc23)c1`, the inhibition is 8.99%.

`O=C(CC12CC3CC(CC(C3)C1)C2)NCc1ccco1`: the inhibition was 5.06%.

`COc1cccc(/C=C2/SC(=S)N(CC(=O)NC3C=CS(=O)(=O)C3)C2=O)c1` (stereo unspecified): the inhibition was -14%.

On to `O=C(Cc1cccs1)Nc1nnc(SCc2ccc(F)cc2)s1`, for which the inhibition is 0.35%.

On to `Cc1csc(NC(=O)C2=COCCO2)n1`, for which the inhibition was 17.8%.

For `O=C(NNc1cc(Cl)cc(Cl)c1)c1c(F)cccc1Cl`, the inhibition is -11.9%.

As for `Cc1ccc(S(=O)(=O)N2CCCCC2)cc1NC(=O)c1cccnc1`, the inhibition was 65.4% (active).

Take `C=CC(=O)Nc1ccc(Nc2ccnc(Nc3ccc(N4CCN(C)CC4)cc3)n2)cc1`: the inhibition is 55.9% (active).

As for `Cc1ccc(S(=O)(=O)N2CCN(C(=O)Cn3c(=O)cnc4ccccc43)CC2)c(C)c1`, the inhibition was -13.3%.

For the compound `CC(=O)N(C1=C(Cl)C(=O)c2ccccc2C1=O)c1ccc(C(=O)O)cc1`, the inhibition was 64.7% (active).

Turning to `CC(Oc1ccccc1)C(=O)Nc1c2c(nn1-c1ccccc1)CS(=O)C2` (stereo unspecified), the inhibition was 4.67%.

For `Cc1ccc2[nH]cc(CCNC(=O)c3ccc([N+](=O)[O-])cc3)c2c1`, the inhibition is 5.19%.

As to `COC(=O)C1=C(C(=O)OC)C2(OC1c1ccc(Br)cc1)C(=O)c1ccccc1C2=O` (stereo unspecified), the inhibition was 7.98%.

With `NS(=O)(=O)c1ccc2nc(NC(=O)CS(=O)(=O)c3ccc(F)cc3)sc2c1`, the inhibition is 3.77%.

For the compound `COc1ccc(CN2CCN(C(=O)CCC(=O)Nc3nnc(C(C)C)s3)CC2)cc1F`, the inhibition is 17.3%.

Regarding `CC(C)(C)c1cnnn1-c1ccc([N+](=O)[O-])cc1`, the inhibition was -1.38%.

With `Cc1cccc(Nc2ccccc2C(=O)NCc2ccco2)c1C`, the inhibition was 99.8% (active).

As to `N#Cc1ccc(-c2ccc(Cl)cc2)nc1Oc1ccc(F)cc1`, the inhibition is -5.52%.

For `COc1cc2c(cc1NC(=O)COC(=O)/C=C/c1ccccc1)oc1ccccc12`, the inhibition is 105% (active).

As for `COCCNC(=O)c1snc2ccc(Cl)cc12`, the inhibition was 2.57%.

`CC(=O)OC1CCC2C3CCC4=C(CC(F)C(=O)C4)C3CCC12C` (stereo unspecified): the inhibition was -26.5%.

Take `O=C1N(Cc2ccc3c(c2)OCO3)c2ccccc2C1(O)c1c[nH]c2ccccc12` (stereo unspecified): the inhibition was 2.95%.

For `COc1ccc(C2c3[nH]c4ccccc4c3C[C@H]3C(=O)N(CC(C)C)CC(=O)N23)c(OC)c1` (stereo partly specified), the inhibition is -2.46%.

For `Cc1ccc(OCCCCc2c(C)n[nH]c2C)cc1`, the inhibition is 65.1% (active).

For the compound `COc1ccc(C2NC(=O)c3ccccc3N2)cc1` (stereo unspecified), the inhibition is 26.1%.

For `CCOc1ccccc1-c1cc(C(=O)N/N=C(\C)c2cccnc2)c2ccccc2n1`, the inhibition is -0.49%.

As for `CCc1noc(C)c1C(=O)N1CCCC(N2CCN(c3ccc(F)cc3)CC2)C1` (stereo unspecified), the inhibition was 7.14%.

On to `CCc1cccc2c(C=C(C#N)C#N)cn(CC(=O)N3CCCCC3)c12`, for which the inhibition is 9.35%.

On to `Cc1cc(C)cc(C(=O)NC(=S)Nc2ccc3[nH]c(=O)[nH]c3c2)c1`, for which the inhibition is 10.9%.

Consider `CC(=O)Nc1ccc(S(=O)(=O)N2CCC(N(C)CCC(C)C)CC2)cc1`, for which the inhibition was -0.3%.

In the case of `Cc1ccc(C(=O)CN2C(=O)NC3(CCOc4ccccc43)C2=O)s1` (stereo unspecified), the inhibition is -5.1%.

As to `CC(=O)NCCNC(=O)c1cc(-c2cccc3ccccc23)nc2ccccc12`, the inhibition is 60.3% (active).

Turning to `CCOC(=O)c1sc(NC(=O)CSc2nc(O)c(Cc3ccccc3)c(=O)[nH]2)nc1C`, the inhibition was 45.5%.

For the compound `Cc1cc(NC(=O)CCS(=O)(=O)c2ccc(F)cc2)no1`, the inhibition is -7.97%.

On to `C=CCOc1c(CNn2cn[nH]c2=S)cccc1OC`, for which the inhibition is 0.65%.

As to `CC(CN1CCCCC1)OC(=O)c1ccccc1Cl` (stereo unspecified), the inhibition is 84.6% (active).

For the compound `Cc1ccc(S(=O)(=O)N2CCCCC2)cc1NC(=O)CCNC(=O)c1ccccc1`, the inhibition is 2.03%.

Consider `CCN(CC(=O)NCc1ccco1)S(=O)(=O)c1ccc(F)cc1`, for which the inhibition was 24.4%.

Consider `CCOC(=O)C(CO)NC(=O)C1(NC(C)=O)CCCC1` (stereo unspecified), for which the inhibition was 2.61%.

Regarding `NC(=O)C1CCN(C(=O)CC2C(=O)NCCN2Cc2cccc(Oc3ccccc3)c2)CC1` (stereo unspecified), the inhibition is 68.5% (active).

Regarding `O=C(CNC(=O)c1ccc(Br)o1)Nc1ccccc1`, the inhibition is 7.78%.

Turning to `CN(C)c1ccc(NC(=O)c2ccncc2)c2ccccc12`, the inhibition is 57.2% (active).

Consider `OCCN1CCOCCOCCN(CCO)CCN(CCO)CC1`, for which the inhibition was -4.2%.

On to `CCN1C[C@@H]2[C@@H]3C(=O)N(Cc4ccccc4)C(=O)[C@@H]3[C@](Cc3ccccc3)(C(=O)OC)N2C1=NC1CCCCC1`, for which the inhibition was 4.73%.

For the compound `CSCC[C@H](NC(=O)N1CCn2c1nc1ccccc12)C(=O)NC1CCCCC1`, the inhibition was -6.82%.

Consider `CC(=O)c1cccc(NC(=O)[C@@H](NC(N)=O)C(C)C)c1`, for which the inhibition was 15.6%.

With `O=C(CSc1nnc(COc2ccc(Cl)cc2)n1Cc1ccco1)N1CCNC1=O`, the inhibition is -11.3%.

Turning to `CCOC(=O)N1CCN(C(=O)CNC(=O)Cc2ccc(Cl)cc2)CC1`, the inhibition was 87.5% (active).

`CC(C)(Oc1ccc(Cl)cc1)C(=O)OCC(=O)NCCc1ccc(S(N)(=O)=O)cc1`: the inhibition was 19%.

On to `CCCc1ccc(-c2csc(NC(=O)Cc3cccs3)n2)cc1`, for which the inhibition was 86.3% (active).

Regarding `CCOc1ccc(C(=O)NC2CCN(S(=O)(=O)CC)CC2)cc1`, the inhibition was 2.75%.

As for `CC(NC(=O)c1cc2cc(Cl)ccc2oc1=N)c1ccccc1` (stereo unspecified), the inhibition is 56% (active).

Take `CN(CCCC(=O)Nc1nccs1)S(=O)(=O)c1ccc(Cl)cc1`: the inhibition was -5.07%.

Regarding `CC1CN(CC(=O)NC(C)c2ccccc2)CC(C)O1` (stereo unspecified), the inhibition was 0.77%.

For the compound `COc1cc(/C=C/C(=O)OCC(=O)c2ccccc2)cc(OC)c1OC`, the inhibition was 10%.

On to `CC(=O)Nc1ccc(S(=O)(=O)N2CCN(C(=O)c3ccccc3F)CC2)cc1`, for which the inhibition is -16.7%.

In the case of `Cc1ccc(C2(C)NC(=O)N(CC(=O)N3CC(=O)Nc4ccccc43)C2=O)cc1` (stereo unspecified), the inhibition was -7.93%.

In the case of `O=C(CCCNS(=O)(=O)c1cccc2nsnc12)NCCN1CCN(c2ccccc2F)CC1`, the inhibition was 5.08%.

With `CC(=O)c1c(C)[nH]c(C(=O)COC(=O)CCOc2ccc(C)cc2)c1C`, the inhibition was 5.24%.

Regarding `c1ccc(CC2CCN(c3nc4ccccc4n4cnnc34)CC2)cc1`, the inhibition was -7.81%.
